# Non-standard residues stand in square brackets, D forms with d. Residues, ends and D or L forms follow the SMILES beside them. ξ: configuration not given here. *: point of attachment. ξF = NC(Cc1ccccc1)C(=O)O; Boc = CC(C)(C)OC(=O)*; CF3 = FC(F)(F)*
# Tests used:
# Chymotrypsinogen A = Chymotrypsinogen A (Bos taurus, UniProt P00766); test: Compound was evaluated for inhibitory activity against Chymotrypsinogen
# Procedure, shortened: (§1)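 Synthetic chromogenic substrate at 2.5 mM final in 20 mM Tris-HCl pH 7.5 with 2 M KCl. Five inhibitor concentrations were tested, with 10% DMSO in water as the control. The enzyme was added last. A405 minus A650 was read after 2 h at 37 °C. Residual activity was fitted by Easson–Stedman, and Ki = Ki'×Km/(Km+[S]). Mean ± SEM, n = 3 (some n = 2).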
# Chymase = target: T1, Chymase (Homo sapiens, UniProt P23946); test: Compound was evaluated for inhibitory activity against human heart chymase (HHC); procedure, shortened: as §1
# T1 sequence (P23946 whole entry): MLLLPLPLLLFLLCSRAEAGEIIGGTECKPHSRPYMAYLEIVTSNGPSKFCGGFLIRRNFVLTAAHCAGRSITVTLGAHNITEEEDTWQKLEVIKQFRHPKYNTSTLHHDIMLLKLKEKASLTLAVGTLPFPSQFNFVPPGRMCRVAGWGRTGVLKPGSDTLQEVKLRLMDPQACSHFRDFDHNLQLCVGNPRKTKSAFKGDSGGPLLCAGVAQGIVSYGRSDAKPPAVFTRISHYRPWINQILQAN
# Bos taurus = species on record: Bos taurus; test: Selectivity ratio of Bovine chymotrypsin (BCT - Ki) to human heart chymase (HHC - Ki)
Ki (Chymotrypsinogen A),Ki (Chymase),Ratio (Bos taurus),Compound
77400 nM,513 nM,151,CC(C)[C@H](NC(=O)OC(C)(C)C)C(=O)N1CCC[C@H]1C(=O)NC(Cc1ccccc1)C(=O)C(F)(F)C(=O)N[C@@H](Cc1ccccc1)C(=O)O (stereo not given in full)
275 nM,3.1 nM,88,CC(C)[C@H](NC(=O)c1ccccc1)C(=O)N1CCC[C@H]1C(=O)NC(Cc1ccccc1)C(=O)C(F)(F)C(=O)Nc1cccc(C(=O)O)c1 (stereo not given in full)
172 nM,7.4 nM,–,CC(C)[C@H](NC(=O)OC(C)(C)C)C(=O)N1CCC[C@H]1C(=O)NC(Cc1ccccc1)C(=O)C(F)(F)C(=O)NCc1ccccc1 (mixture of isomers; form 1) [listing 1 of 2 here]
2510 nM,6.5 nM,387,COC(=O)CNC(=O)C(F)(F)C(=O)C(Cc1ccccc1)NC(=O)[C@@H]1CCCN1C(=O)[C@@H](NC(=O)OC(C)(C)C)C(C)C (stereo not given in full)
11 nM,7.1 nM,2,CC(=O)N[C@H](C(=O)N1CCC[C@H]1C(=O)NC(Cc1ccccc1)C(=O)C(F)(F)C(=O)Nc1cccc(C(=O)O)c1)C(C)C (stereo not given in full)
2300 nM,36.4 nM,63,CC(C)[C@H](NC(=O)OC(C)(C)C)C(=O)N1CCC[C@H]1C(=O)NC(Cc1ccccc1)C(=O)C(F)(F)C(=O)NCCC(=O)O (stereo not given in full)
1700 nM,30.1 nM,57,CC(C)[C@H](NC(=O)OC(C)(C)C)C(=O)N1CCC[C@H]1C(=O)NC(Cc1ccccc1)C(=O)C(F)(F)C(=O)NC(Cc1ccccc1)C(=O)O (stereo not given in full)
554 nM,6.3 nM,88,CC(C)[C@H](NS(=O)(=O)c1ccccc1)C(=O)N1CCC[C@H]1C(=O)NC(Cc1ccccc1)C(=O)C(F)(F)C(=O)Nc1cccc(C(=O)O)c1 (stereo not given in full)
19 nM,1.3 nM,15,CC(C)[C@H](NC(=O)CCc1ccccc1)C(=O)N1CCC[C@H]1C(=O)NC(Cc1ccccc1)C(=O)C(F)(F)C(=O)Nc1cccc(C(=O)O)c1 (stereo not given in full)
> 100000 nM,3620 nM,> 28,CC(C)[C@H](NC(=O)OC(C)(C)C)C(=O)N1CCC[C@H]1C(=O)NC(Cc1ccccc1)C(=O)C(F)(F)C(=O)Nc1ccccc1C(=O)O (stereo not given in full)
4430 nM,24 nM,185,CC(C)[C@H](NC(=O)OC(C)(C)C)C(=O)N1CCC[C@H]1C(=O)NC(Cc1ccccc1)C(=O)C(F)(F)C(=O)NCCCC(=O)O (stereo not given in full)
–,–,129,CC(C)[C@H](NC(=O)OC(C)(C)C)C(=O)N1CCC[C@H]1C(=O)NC(Cc1ccccc1)C(=O)C(F)(F)C(=O)NCc1ccccc1 (mixture of isomers; form 2) [listing 1 of 2 here]
> 100000 nM,493 nM,> 203,CC(C)[C@H](NC(=O)OC(C)(C)C)C(=O)N1CCC[C@H]1C(=O)NC(Cc1ccccc1)C(=O)C(F)(F)C(=O)N1CCCC1C(=O)O (stereo not given in full)
207 nM,16.5 nM,13,CC(C)[C@H](NS(C)(=O)=O)C(=O)N1CCC[C@H]1C(=O)NC(Cc1ccccc1)C(=O)C(F)(F)C(=O)Nc1cccc(C(=O)O)c1 (stereo not given in full)
7550 nM,70.1 nM,108,CC(C)[C@H](NC(=O)OC(C)(C)C)C(=O)N1CCC[C@H]1C(=O)NC(Cc1ccccc1)C(=O)C(F)(F)C(=O)N(C)Cc1ccccc1 (stereo not given in full)
113 nM,55.8 nM,2,CC(C)[C@H](NC(=O)OC(C)(C)C)C(=O)N1CCC[C@H]1C(=O)NC(Cc1ccccc1)C(=O)C(F)(F)F (stereo partly drawn) (Boc-Val-Pro-[ξF]-CF3)
70 nM,16.3 nM,4,CC(C)[C@H](NC(=O)OC(C)(C)C)C(=O)N1CCC[C@H]1C(=O)NC(Cc1ccccc1)C(=O)C(F)(F)C(=O)Nc1ccccc1 (stereo not given in full)
316 nM,12.5 nM,25,CC(C)[C@H](NC(=O)OC(C)(C)C)C(=O)N1CCC[C@H]1C(=O)NC(Cc1ccccc1)C(=O)C(F)(F)C(=O)NCC(=O)OCc1ccccc1 (stereo not given in full)
2620 nM,13.1 nM,200,CC(C)[C@H](NC(=O)OC(C)(C)C)C(=O)N1CCC[C@H]1C(=O)NC(Cc1ccccc1)C(=O)C(F)(F)C(=O)NCC(=O)O (stereo not given in full)
200 nM,6.8 nM,29,CC(C)[C@H](NC(=O)OC(C)(C)C)C(=O)N1CCC[C@H]1C(=O)NC(Cc1ccccc1)C(=O)C(F)(F)C(=O)Nc1ccc(C(=O)O)cc1 (stereo not given in full)
> 100000 nM,1040 nM,> 96,CC(C)[C@H](NC(=O)OC(C)(C)C)C(=O)N1CCC[C@H]1C(=O)NC(Cc1ccccc1)C(=O)C(F)(F)C(=O)NC(C(=O)O)c1ccccc1 (stereo not given in full)
11900 nM,92.4 nM,–,CC(C)[C@H](NC(=O)OC(C)(C)C)C(=O)N1CCC[C@H]1C(=O)NC(Cc1ccccc1)C(=O)C(F)(F)C(=O)NCc1ccccc1 (mixture of isomers; form 2) [listing 2 of 2 here]
1070 nM,28.7 nM,37,CNC(=O)C(F)(F)C(=O)C(Cc1ccccc1)NC(=O)[C@@H]1CCCN1C(=O)[C@@H](NC(=O)OC(C)(C)C)C(C)C (stereo not given in full)
> 100000 nM,1550 nM,> 65,CC(C)[C@H](NC(=O)OC(C)(C)C)C(=O)N1CCC[C@H]1C(=O)NC(Cc1ccccc1)C(=O)C(F)(F)C(=O)NC(CC(=O)O)C(=O)O (stereo not given in full)
> 100000 nM,1010 nM,> 99,CC(C)[C@H](NC(=O)OC(C)(C)C)C(=O)N1CCC[C@H]1C(=O)NC(Cc1ccccc1)C(=O)C(F)(F)C(=O)NC(CCC(=O)O)C(=O)O (stereo not given in full)
364 nM,5.6 nM,–,CC(C)[C@H](NC(=O)OC(C)(C)C)C(=O)N1CCC[C@H]1C(=O)NC(Cc1ccccc1)C(=O)C(F)(F)C(=O)Nc1cccc(C(=O)O)c1 (stereo not given in full)
–,–,23,CC(C)[C@H](NC(=O)OC(C)(C)C)C(=O)N1CCC[C@H]1C(=O)NC(Cc1ccccc1)C(=O)C(F)(F)C(=O)NCc1ccccc1 (mixture of isomers; form 1) [listing 2 of 2 here]
54900 nM,65.6 nM,837,CC(NC(=O)C(F)(F)C(=O)C(Cc1ccccc1)NC(=O)[C@@H]1CCCN1C(=O)[C@@H](NC(=O)OC(C)(C)C)C(C)C)C(=O)O (stereo not given in full)
2040 nM,18.3 nM,111,CC(C)[C@H](NC(=O)OC(C)(C)C)C(=O)N1CCC[C@H]1C(=O)NC(Cc1ccccc1)C(=O)C(F)(F)C(=O)NCCc1ccccc1 (stereo not given in full)

# — ChEMBL document CHEMBL1130789, “Peptidyl human heart chymase inhibitors. 1. Synthesis and inhibitory activity of difluoromethylene ketone derivatives bearing P' binding subsites” (Bioorg Med Chem Lett, 1998)
